# Assay results pooled from the literature.
# Method: competition with immobilised ligand
# JAK2 JH1: Tyrosine-protein kinase JAK2, JH1 (JAK2, Homo sapiens, UniProt O60674)
Structure (SMILES),target,read-out,tested at,remaining binding [%]
O=C(c1ccc(Nc2nccc(-c3cc4ccccc4s3)n2)cc1)N1CCC(N2CCCC2)CC1,JAK2 JH1,binding,1 µM,0.1
O=C(NCC1CCOCC1)c1n[nH]cc1NC(=O)c1c(F)cccc1F,JAK2 JH1,binding,1 µM,85
CS(=O)(=O)N1CCCC(NC(=O)[C@H](CCC2CCCCC2)NC(=O)c2ccc(CNC(=O)c3cnc4ccccn34)cc2)C1 (stereo partly drawn),JAK2 JH1,cell-free assay,0.1 µM,100
O=C(c1ccc(Nc2ncc(Cl)c(-c3ccc(Cl)s3)n2)cc1)N1CCC(N2CCCC2)CC1,JAK2 JH1,binding,1 µM,1.3
FC(F)(F)Oc1cccc(-c2cnc3ccc(-c4ccncc4)nn23)c1,JAK2 JH1,cell-free assay,5 µM,56
Cc1cnn2ncc(-c3ccnc(N(C)C)n3)c2c1,JAK2 JH1,cell-free assay,1 µM,93
C[C@H](c1cccc(C#N)c1)n1cc(Cl)cc(C(N)=O)c1=N,JAK2 JH1,cell-free assay,1 µM,100
O=C(c1ccc(Nc2ncc(Cl)c(-c3cc4ccccc4s3)n2)cc1)N1CCC(N2CCCC2)CC1,JAK2 JH1,binding,1 µM,0
O=C(NS(=O)(=O)c1ccc(NCC2CCOCC2)c([N+](=O)[O-])c1)c1ccc(N2CCN(Cc3ccc(C(F)(F)F)cc3-c3ccc(Cl)cc3)CC2)cc1Oc1cnc2[nH]ccc2c1,JAK2 JH1,cell-free assay,1 µM,90
N#Cc1ccccc1CSc1nnc2c(n1)[nH]c1ccccc12,JAK2 JH1,binding,10 µM,100
C[C@@H]1CN(c2ccc3ncc(-c4ccc5[nH]nc(C6CC6)c5c4)n3n2)C[C@H](C)O1,"Tyrosine-protein kinase JAK2 (JAK2, Homo sapiens, UniProt O60674)",binding,0.5 µM,87
CN(C)c1nccc(-c2cnn3ncccc23)n1,JAK2 JH1,cell-free assay,1 µM,49
O=C(Nc1cccnn1)N1CCC(=Cc2cccc(Oc3ccc(C(F)(F)F)cn3)c2)CC1,JAK2 JH1,cell-free assay,1 µM,100
CN(C)c1nccc(-c2cnc3ncccn23)n1,JAK2 JH1,cell-free assay,1 µM,80
CN(C)C(=O)Cn1cc(-c2nc([C@@](C)(c3ccc(-c4cnc(N)nc4)cc3)C3CC3)no2)cn1,JAK2 JH1,cell-free assay,1 µM,73
COc1cnc(Nc2cccc(S(N)(=O)=O)c2)nc1N1CCN(c2ccccc2)C(=O)C1,JAK2 JH1,binding,1 µM,6.1
COc1ccc2c(O[C@@H]3C[C@H]4C(=O)N[C@]5(C(=O)O)CC5/C=C\CCCCC[C@H](NC(=O)OC5CCCC5)C(=O)N4C3)cc(-c3csc(NC(=O)C(C)C)n3)nc2c1C (stereo partly drawn),JAK2 JH1,cell-free assay,1 µM,64
CNC(=O)[C@@H]1CC[C@@H](n2c(-c3ccc4cnccc4c3)nc3ccc(C(=O)NCc4cccc(C(N)=O)c4)cc32)C1,JAK2 JH1,binding,1 µM,100
